Assay results taken from ChEMBL document CHEMBL1138863, “Synthesis, in vitro antiviral evaluation, and stability studies of novel alpha-borano-nucleotide analogues of 9-[2-(phosphonomethoxy)ethyl]adenine and (R)-9-[2-(phosphonomethoxy)propyl]adenine” (J Med Chem, 2006).

Tests used:
[1] = Stability in CEM-SS cell extracts; type: physicochemical, cell-based; conditions: human
How it was run: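 CEM-SS cells were washed in PBS, resuspended at 30 × 10^6 cells/mL in 10 mM Tris-HCl, 140 mM KCl (pH 7.4), sonicated and cleared at 10 000g. The supernatant (soluble protein 3 mg/mL) was spiked to a final 0.1 mM compound and incubated at 37 °C. Samples were drawn over time, frozen at -80 °C, and analysed by on-line cleaning reverse-phase HPLC (TEAB gradient, 260 nm). Half-life was calculated.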

Sindbis virus = assay: Antiviral activity against Sindbis virus in Vero cells; type: functional, organism-based
[2] = Cytotoxicity against Huh5-2 cells; type: cell-based, Huh-5-2; conditions: human
How it was run: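 Parallel Huh-5-2 cultures (7000 cells/well) given five 5-fold compound dilutions from 100 µM without G418; proliferation measured 3 days after addition by MTS bioreduction to formazan, read in a plate reader.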

Human alphaherpesvirus 2 = assay: Antiviral activity against HSV2 in HEL cells; type: functional, organism-based; conditions: Human alphaherpesvirus 2, HEL
[3] = test system: Vesicular stomatitis virus; assay: Antiviral activity against vesicular somatitis virus in HEL cells; type: functional, organism-based
[4] = Stability in pH 7.4 buffer at 37 degC after 72 hrs; type: physicochemical; conditions: pH 7.4, 72 h
How it was run: (§1)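 Compound at 0.1 mM final in buffer (pH 1.2, 5.2, 7.4, 8.1, 9.0 or 11.5) at 37 °C up to 72 h; aliquots frozen at -80 °C, analysed by reverse-phase HPLC (TEAB/acetonitrile gradient, 260 nm); "stable" = less than 5% decomposition after 72 h.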

[5] = test system: Respiratory syncytial virus; assay: Antiviral activity against RSV in HeLa cells; type: functional, organism-based; conditions: human respiratory syncytial virus
[6] = Stability in pH 5.2 buffer at 37 degC after 72 hrs; type: physicochemical; conditions: pH 5.2, 72 h; how it was run: as §1
Punta Toro virus = assay: Antiviral activity against Punta Toro virus in Vero cells; type: functional, organism-based
[7] = Cytotoxicity against Vero cells; type: cell-based; conditions: chlorocebus sabaeus
[8] = Cytotoxicity against HEL cells; type: cell-based; conditions: human
Human alphaherpesvirus 1 [9] = assay: (§2) Antiviral activity against HSV1 KOS in HEL cells; type: functional, organism-based; conditions: Human alphaherpesvirus 1, KOS
Hepatitis C virus = assay: Antiviral activity against HCV in Huh5-2 cells by subgenomic replicon assay; type: functional, organism-based, Hepacivirus hominis; conditions: Huh-5-2
How it was run: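 Huh-5-2 cells bearing HCV genotype 1b subgenomic replicon I389luc-ubi-neo/NS3-3'/5.1, seeded 7000 cells/well, adhered 24 h, then five 5-fold dilutions from 100 µM in medium lacking G418 for 72 h at 37 °C, 5% CO2. Interferon alfa 2a (500 IU) positive control. Firefly luciferase read as % of untreated cultures; EC50 calculated.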

[10] = Stability in pH 8.1 buffer at 37 degC after 72 hrs; type: physicochemical; conditions: pH 8.1, 72 h; how it was run: as §1
[11] = Cytotoxicity against MAGI-CCR5 cells; type: cell-based; conditions: human
How it was run: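 MAGI-CCR5 cells (10^4 cells/well) were exposed to 0-400 µM compound, 4 h before mock/HIV-1 spinoculation and then throughout a 2-day culture. CC50 is the concentration inhibiting cell proliferation by 50%.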

Human respirovirus 3 = assay: Antiviral activity against para influenza 3 virus in Vero cells; type: functional, organism-based; conditions: Human respirovirus 3, Vero
[12] = test system: Mammalian orthoreovirus 1; assay: Antiviral activity against reovirus 1 in Vero cells; type: functional, organism-based; conditions: Mammalian orthoreovirus 1, Vero
[13] = Stability in pH 9.0 buffer at 37 degC after 72 hrs; type: physicochemical; conditions: pH 9, 72 h; how it was run: as §1
[14] = Cytotoxicity against HeLa cells; type: cell-based; conditions: human
Coxsackievirus B4 = assay: Antiviral activity against Coxsackie B4 virus in HeLa cells; type: functional, organism-based; conditions: Enterovirus B
[15] = test system: Human immunodeficiency virus 1; assay: Antiviral activity against HIV1 in MAGI-CCR5 cells; type: functional, organism-based; conditions: Human immunodeficiency virus 1, MAGI-CCR5
[16] = Stability in culture medium (RPMI+FBS); type: physicochemical; conditions: bovine
How it was run: (§3)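 Compound diluted to 0.1 mM final in RPMI 1640 or culture medium (RPMI 1640 + 10% heat-inactivated FCS), incubated 37 °C; aliquots frozen at -80 °C and analysed by on-line cleaning HPLC (C18, TEAB/acetonitrile gradient, 260 nm); half-lives calculated.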

Human alphaherpesvirus 1 [17] = assay: as §2; type: functional, organism-based; conditions: Human alphaherpesvirus 1, KOS; remark: listed apart in the source
[18] = Stability in RPMI-1640 medium; type: ADME; how it was run: as §3
Vaccinia virus = assay: Antiviral activity against vaccinia virus in HEL cells; type: functional, organism-based; conditions: Orthopoxvirus vaccinia
[19] = Stability in pH 11.5 buffer at 37 degC after 72 hrs; type: physicochemical; conditions: pH 11.5, 72 h; how it was run: as §1
[20] = Stability in pH 1.2 buffer at 37 degC after 72 hrs; type: physicochemical; conditions: pH 1.2, 72 h; how it was run: as §1

| Compound | EC50 (Sindbis virus) | EC50 (Human alphaherpesvirus 2) | EC50 [3] | Stability [4] | EC50 [5] | Stability [6] | EC50 (Punta Toro virus) | CC50 [7] | CC50 [8] | EC50 (Human alphaherpesvirus 1 [9]) | Stability [10] | CC50 [11] | EC50 [12] | Stability [13] | CC50 [14] | EC50 (Coxsackievirus B4) | EC50 [15] | half-life [16] | EC50 (Human alphaherpesvirus 1 [17]) | half-life [18] | further results |
| --- | --- | --- | --- | --- | --- | --- | --- | --- | --- | --- | --- | --- | --- | --- | --- | --- | --- | --- | --- | --- | --- |
| Nc1ncnc2c1ncn2CCOC[PH](=O)O | > 200 µM | 120 µM | > 200 µM | Stable | > 200 µM | Stable | > 200 µM | > 200 µM | > 200 µM | 120 µM | Stable | > 400 µM | > 200 µM | Stable | > 200 µM | > 200 µM | > 400000 nM | > 4320 min | > 200 µM | > 3 days | half-life [1]: > 4320 min; CC50 [2]: > 200 µM; EC50 (Hepatitis C virus): > 33 µM; EC50 (Human respirovirus 3): > 200 µM; EC50 (Vaccinia virus): > 200 µM; Stability [19]: Stable; Stability [20]: Stable |
| BP(=O)(O)COCCn1cnc2c(N)ncnc21 | > 200 µM | > 200 µM |  | Stable | > 200 µM | Stable | > 200 µM | > 200 µM | > 200 µM | > 200 µM | Stable | > 400 µM | > 200 µM | Stable | > 200 µM | > 200 µM | > 400000 nM | 318 min | > 200 µM | > 3 days | half-life [1]: 2880 min; CC50 [2]: > 200 µM; EC50 (Hepatitis C virus): > 33 µM; Stability [19]: Stable; Stability [20]: Stable |
| BP(=O)(O)CO[C@H](C)Cn1cnc2c(N)ncnc21 | > 200 µM | > 200 µM |  | Stable | > 200 µM | Stable | > 200 µM | > 200 µM | > 200 µM | 120 µM | Stable | > 400 µM | > 200 µM | Stable | > 200 µM | > 200 µM | > 400000 nM | 78 min | > 200 µM | > 3 days | half-life [1]: 1440 min; CC50 [2]: > 200 µM; EC50 (Hepatitis C virus): > 33 µM; Stability [19]: Stable; Stability [20]: Stable |
| C[C@H](Cn1cnc2c(N)ncnc21)OC[PH](=O)O | > 200 µM | > 200 µM | > 200 µM | Stable | > 200 µM | Stable | > 200 µM | > 200 µM | > 200 µM | > 200 µM | Stable | > 400 µM | > 200 µM | Stable | > 200 µM | > 200 µM | > 400000 nM | > 4320 min | > 200 µM | > 3 days | CC50 [2]: > 200 µM; EC50 (Hepatitis C virus): > 33 µM; EC50 (Human respirovirus 3): > 200 µM; EC50 (Vaccinia virus): > 200 µM; Stability [19]: Stable; Stability [20]: Stable |
| Nc1ncnc2c1ncn2C[C@H](O)CO [(S)-DHPA] | > 500 µM |  |  |  | > 500 µM |  | > 500 µM | > 500 µM |  |  |  |  | > 500 µM |  | > 500 µM | > 500 µM |  |  |  |  | EC50 (Human respirovirus 3): > 500 µM |
| Nc1nc2c(ncn2COCCO)c(=O)[nH]1 [ACYCLOVIR] |  | 0.48 µM | > 500 µM |  |  |  |  |  | > 500 µM | 12 µM |  |  |  |  |  |  |  |  | 0.48 µM |  | EC50 (Vaccinia virus): 300 µM |
| Nc1ncnc2c1ncn2CCOCP(=O)(O)O [ADEFOVIR] |  |  |  | Stable |  | Stable |  |  |  |  | Stable | > 400 µM |  | Stable |  |  | 5040 nM | > 4320 min |  | > 3 days | half-life [1]: > 4320 min; Stability [19]: Stable; Stability [20]: Stable |
| O=c1[nH]c(=O)n([C@H]2C[C@H](O)[C@@H](CO)O2)cc1/C=C/Br [BRIVUDINE] | > 500 µM | 300 µM | > 500 µM |  | > 500 µM |  | > 500 µM | > 500 µM | > 500 µM | 300 µM |  |  | > 500 µM |  | > 500 µM | > 500 µM |  |  | 0.096 µM |  | EC50 (Human respirovirus 3): > 500 µM; EC50 (Vaccinia virus): 2.4 µM |
| Nc1nc2c(ncn2COC(CO)CO)c(=O)[nH]1 [GANCICLOVIR] |  | 0.032 µM | > 100 µM |  |  |  |  |  | > 100 µM | 0.48 µM |  |  |  |  |  |  |  |  | 0.019 µM |  | EC50 (Vaccinia virus): > 100 µM |
| NC(=O)c1ncn([C@@H]2O[C@H](CO)[C@@H](O)[C@H]2O)n1 [RIBAVIRIN] | > 500 µM | > 500 µM | > 500 µM |  | 12 µM |  | 100 µM | > 500 µM | > 500 µM | > 500 µM |  |  | 100 µM |  | > 500 µM | > 500 µM |  |  | 300 µM |  | EC50 (Human respirovirus 3): 300 µM; EC50 (Vaccinia virus): 100 µM |
| Cc1cn([C@H]2C=C[C@@H](CO)O2)c(=O)[nH]c1=O [STAVUDINE] |  |  |  |  |  |  |  |  |  |  |  | > 400 µM |  |  |  |  | 62 nM |  |  |  |  |
| C[C@H](Cn1cnc2c(N)ncnc21)OCP(=O)(O)O [TENOFOVIR ANHYDROUS] |  |  |  | Stable |  | Stable |  |  |  |  | Stable | > 400 µM |  | Stable |  |  | 350 nM | > 4320 min |  | > 3 days | half-life [1]: > 4320 min; Stability [19]: Stable; Stability [20]: Stable |
| Cc1cn([C@H]2C[C@H](N=[N+]=[N-])[C@@H](CO)O2)c(=O)[nH]c1=O [ZIDOVUDINE] |  |  |  |  |  |  |  |  |  |  |  | > 400 µM |  |  |  |  | 25 nM |  |  |  |  |
